Experimental findings from ChEMBL document CHEMBL4177556, “Novel 5-HT7R antagonists, arylsulfonamide derivatives of (aryloxy)propyl piperidines: Add-on effect to the antidepressant activity of SSRI and DRI, and pro-cognitive profile” (Bioorg Med Chem, 2017) are described below.

Active and inactive are the calls of the source.

The subject of test [1] is Mus musculus. In words: Antidepressant-like activity in Swiss albino mouse assessed as decrease in immobility time at 1.25 mg/kg measured during last 4 mins of 6 mins test by forced swim test relative to control. Type of test: functional. Also on record: scale not given: the % may be the effect or the level left. The gist of the method: (§1)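 Porsolt swim test in male Swiss albino mice (22–26 g), 7–10 per dose, each used once, run 09:00–14:00 by a blinded observer. Drugs in distilled water, i.p. at 10 ml/kg: escitalopram 30 min before test, others 60 min. Immobility scored during the last 4 min of a 6 min swim at 23–25 °C. One-way ANOVA with Bonferroni vs vehicle.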

The test system of test [2] is Mus musculus. In words: Antidepressant-like activity in Swiss albino mouse assessed as decrease in immobility time at 2.5 mg/kg measured during last 4 mins of 6 mins test by forced swim test relative to control. Type of test: functional. Also on record: scale not given: the % may be the effect or the level left. Put shortly:
as §1

For test [3], the system named is Mus musculus. In words: Antidepressant-like activity in C57BL/6J mouse assessed as decrease in immobility time at 5 to 20 mg/kg measured during 6 mins session by tail suspension test. Type of test: functional, organism-based. Put shortly: (§2)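 C57BL/6J male mice (22–26 g), 7–9 per group. Escitalopram in distilled water, i.p. at 10 ml/kg, 30 min before test. Tail suspension on a strain gauge for 6 min, scoring fight force, episode count and immobility below a 0.20 N threshold. One-way ANOVA with Bonferroni.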

The subject of test [4] is Mus musculus. Nature of the test: Antidepressant-like activity in C57BL/6J mouse assessed as increase in average force of fights at 20 mg/kg measured during 6 mins session by tail suspension test. The test is classed as functional, organism-based. The gist of the method: as §2
Test [5] deals with Mus musculus. Nature of the test: Antidepressant-like activity in Swiss albino mouse assessed as decrease in immobility time at 0.625 mg/kg measured during last 4 mins of 6 mins test by forced swim test. The test is classed as functional, organism-based. Put shortly: as §1
Test [6] addresses 5-hydroxytryptamine receptor 7 (Homo sapiens, UniProt P34969). Nature of the test: Displacement of [3H]-5-CT from human 5-HT7b receptor expressed in HEK293 cells after 1 hr by microbeta counting analysis. Type of test: cell-based. Put shortly:
(§3)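 Membranes from stably transfected HEK293 or CHO-K1 cells, homogenized, centrifuged twice at 35,000g, with 15 min at 37 °C in between. Receptor-specific Tris-HCl buffers with MgCl2, plus EDTA, pargyline or ascorbate as applicable. Incubated 1 h at 37 °C (5-HT1A at room temperature), filtered, and bound radioactivity counted.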

The target in test [7] is T1, 5-hydroxytryptamine receptor 1A (Homo sapiens, UniProt P08908).
T1 sequence (P08908 whole entry): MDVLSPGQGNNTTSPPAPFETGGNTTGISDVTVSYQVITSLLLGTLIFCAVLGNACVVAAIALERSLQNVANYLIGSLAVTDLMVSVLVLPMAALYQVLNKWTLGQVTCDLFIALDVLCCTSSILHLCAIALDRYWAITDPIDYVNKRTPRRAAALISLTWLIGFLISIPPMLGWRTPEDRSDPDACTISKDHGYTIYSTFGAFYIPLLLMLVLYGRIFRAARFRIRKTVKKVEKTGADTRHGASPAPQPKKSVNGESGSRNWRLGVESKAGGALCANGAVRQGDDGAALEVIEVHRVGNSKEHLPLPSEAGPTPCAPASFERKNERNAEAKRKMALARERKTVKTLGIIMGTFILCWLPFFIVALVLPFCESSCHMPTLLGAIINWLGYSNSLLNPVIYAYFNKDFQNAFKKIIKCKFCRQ
Nature of the test: Displacement of [3H]-8-OH-DPAT from human 5-HT1A receptor expressed in HEK293 or CHO-K1 cells after 1 hr by microbeta counting analysis. The test is classed as cell-based. The gist of the method:
as §3

For a further test, the species on record is Homo sapiens. Nature of the test: Selectivity ratio of Ki for human 5-HT1A receptor to Ki for human 5-HT7b receptor.

5-hydroxytryptamine receptor 7, sequence (P34969 whole entry): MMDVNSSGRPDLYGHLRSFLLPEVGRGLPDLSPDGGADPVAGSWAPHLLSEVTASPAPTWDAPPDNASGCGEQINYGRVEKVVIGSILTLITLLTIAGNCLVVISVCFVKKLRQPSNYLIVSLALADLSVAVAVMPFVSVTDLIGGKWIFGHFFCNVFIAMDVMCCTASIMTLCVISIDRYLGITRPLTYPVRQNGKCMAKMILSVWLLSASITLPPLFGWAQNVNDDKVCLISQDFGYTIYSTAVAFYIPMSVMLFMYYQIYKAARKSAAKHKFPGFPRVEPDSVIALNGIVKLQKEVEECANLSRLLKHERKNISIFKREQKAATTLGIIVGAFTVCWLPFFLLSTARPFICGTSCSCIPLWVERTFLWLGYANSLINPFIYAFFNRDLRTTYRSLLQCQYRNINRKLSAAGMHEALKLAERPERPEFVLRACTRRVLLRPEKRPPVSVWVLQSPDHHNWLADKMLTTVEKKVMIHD

Regarding `CN(C)CCC[C@@]1(c2ccc(F)cc2)OCc2cc(C#N)ccc21` [ESCITALOPRAM], the values for the Activity with Mus musculus [1] and with Mus musculus [2] were 27% and 34%, respectively. Besides, the result with Mus musculus [3] and in the test with Mus musculus [4] was Active. Moreover, in the test on Mus musculus [5], the result was inactive.

Regarding `CC(C)c1ccccc1OCC(O)CN1CCC(NS(=O)(=O)c2ccc(F)cc2)CC1` (stereo not drawn), the inhibitory constant (Ki) amounted to 104 nM in test [6] and 506 nM in test [7]. For the same compound, in the test filed under Homo sapiens, the Ratio Ki was determined as 5.

On to `CC(C)c1ccccc1OCC(C)N1CCC(NS(=O)(=O)c2ccc(F)cc2)CC1` (stereo not drawn), for which the Ki was found to be 74 nM in test [6] and 1170 nM in test [7]. In the test listed under Homo sapiens, the Ratio Ki was 16.

For `CC(C)c1ccccc1OCC(O)CN1CCC(NS(=O)(=O)c2cccc(F)c2)CC1` (stereo not drawn), the figures for the Ki in test [6] and in test [7] were 213 nM and 742 nM, respectively. Besides, in the test listed under Homo sapiens, the Ratio Ki was 4.

`O=S(=O)(NC1CCN(CC(O)COc2ccccc2-c2ccccc2)CC1)c1ccc(F)cc1` (stereo not drawn): the Ki in test [6] stood at 59 nM; in test [7] it was 1320 nM. Also, the Ratio Ki in the test filed under Homo sapiens was found to be 22.

On to `O=S(=O)(NC1CCN(CCCOc2ccccc2-c2ccccc2)CC1)c1ccc(F)cc1`, for which the Ki in test [6] was 58 nM; in test [7] it was 1840 nM. In addition, the Ratio Ki in the test filed under Homo sapiens came to 32.

With `CC(C)c1ccccc1OCC(C)N1CCC(NS(=O)(=O)c2cccc(F)c2)CC1` (stereo not drawn), the values for the inhibition constant (Ki) in test [6] and in test [7] were 170 nM and 962 nM, respectively. Besides, in the test filed under Homo sapiens, the Ratio Ki was 6.
